For one assay, the system named is purified kinases. The following applies: cited from earlier work; for inhibition of certain kinases: high concentrations, cell-free conditions.
The test system of a further assay is PARP. The following applies: cited from earlier work.
Assay [1] concerns MPN erythroid and myeloid progenitors. As to the kind of experiment: Colony forming assay, mononuclear cells from MPN patients. Type of assay: cell-based, human. The following applies: for IC50: Homo sapiens. In outline:
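Peripheral-blood mononuclear cells from patients, Ficoll-Hypaque purified, washed into RPMI 1640 and mixed with methylcellulose medium containing PARP inhibitor (0, 0.5, 1, 2.5, 5, 10, 20 μM or 0, 0.25, 0.5, 1, 2, 5 μM; DMSO 0.1%). 1–5 × 10^5 cells per plate, 2–4 replicate plates, 37 °C, 5% CO2. Colonies (>40 cells) scored at 10–14 days (some CMMoL at 5–7 days). IC50 is 50% of diluent-control colonies, from linear regression after exponential transformation.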

Where two headings read alike, the source gives them in different places.

On to `O=C(c1cc(Cc2n[nH]c(=O)c3ccccc23)ccc1F)N1CCN(C(=O)C2CC2)CC1` [Olaparib], for which the “off-target kinase inhibitory activity” value in the assay with purified kinases is recorded as “lacks this off-target kinase inhibitory activity”. Moreover, the “more potent in vitro (olaparib relative to veliparib)” value in the assay with PARP was “roughly 10 fold”.

Regarding `CN(C)CC(=O)Nc1ccc2[nH]c(=O)c3ccccc3c2c1` [PJ-34], the “inhibition of certain kinases” value in the assay on purified kinases is listed as “might also inhibit certain kinases”.

Turning to `C[C@]1(c2nc3c(C(N)=O)cccc3[nH]2)CCCN1` [Veliparib], the IC50 in assay [1] (read-out: IC50 values averaging, CML samples) is 3000 nM; in assay [1] (read-out: IC50 values averaging, CMMoL samples), 3000 nM; in assay [1] (read-out: mean IC50, JAK2V617F mutated samples), 5700 nM; in assay [1] (read-out: veliparib IC50s, 5 of 16 individual JAK2 mutated samples), less than 2000 nM. Further, in assay [1] (average, MPN samples vs normal controls, P<0.0001), the “IC50 lower in MPN samples than in normal controls” value came to 4 fold. Also, the “IC50 lower in MPN samples with impaired RAD51 foci formation compared to those without” value in assay [1] (on average, p = 0.028) was 3 fold. Also, in the assay on purified kinases, the “inhibition of certain kinases” value is on record as “might also inhibit certain kinases”.
